Values after ≈ are worked out from the molar mass of the structure shown.
Experiments:
[1] = test system: Escherichia coli; test: Inhibition of LspA in Escherichia coli CFT073imp4213 harboring outer membrane-permeable mutant assessed as inhibition of bacterial growth
Outline: (§1)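 Read-out is the minimum inhibitory concentration, reported in µM.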

[2] = test system: Escherichia coli CFT073; test: Inhibition of LspA in wild type Escherichia coli CFT073 assessed as inhibition of bacterial growth; outline: as §1
[3] = Growth inhibition of Staphylococcus aureus USA300
[4] = Lipophilicity, logD of the compound at pH 7.4; details: buffer, pH 7.4, logD

Structure (SMILES)	MIC [1] [µM]	MIC [2] [µM]	MIC [3] [µM]	logD [4]
CCCCCCCCCC[C@H]1OC(=O)CNC(=O)[C@H]([C@H](C)O)NC(=O)[C@H](CO)NC(=O)[C@H]([C@H](C)CC)NC(=O)[C@H](CC(C)C)N(C)C(=O)[C@@H]1C	0.016 (≈ 0.0114 µg/mL)	5.4 (≈ 3.84 µg/mL)	25 (≈ 17.8 µg/mL)	–
CCCCCC[C@H]1OC(=O)CNC(=O)[C@H]([C@H](C)O)NC(=O)[C@H](CN)NC(=O)[C@H](C2CCCCC2)NC(=O)[C@H](CC)N(C)C(=O)[C@@H]1C	0.14 (≈ 0.0914 µg/mL)	8.8 (≈ 5.74 µg/mL)	> 100	–
CCCCCC[C@H]1OC(=O)CNC(=O)[C@H]([C@H](C)O)NC(=O)[C@H](CN)NC(=O)[C@H]([C@@H](C)O)NC(=O)[C@H](CC(C)C)N(C)C(=O)[C@@H]1C	50 (≈ 32.1 µg/mL)	> 100	> 100	–
CCCCCC[C@H]1OC[C@@H](C)NC(=O)[C@H](CN(C)CCCN)NC(=O)[C@H](CN)NC(=O)[C@H](C2CCCCCC2)NC(=O)[C@H](CCC)N(C)C(=O)[C@@H]1C	0.39 (≈ 0.287 µg/mL)	8.8 (≈ 6.49 µg/mL)	100 (≈ 73.7 µg/mL)	1.8
CCCCCC[C@H]1OC(=O)CNC(=O)[C@H]([C@H](C)O)NC(=O)[C@H](CN)NC(=O)[C@H]([C@@H](C)OC)NC(=O)[C@H](CC(C)C)N(C)C(=O)[C@@H]1C	7.7 (≈ 5.06 µg/mL)	> 100	> 100	–
CCCCCC[C@H]1OC(=O)CNC(=O)[C@H]([C@H](C)O)NC(=O)[C@H](CN)NC(=O)[C@H](CCC(N)=O)NC(=O)[C@H](CC(C)C)N(C)C(=O)[C@@H]1C	> 100	> 100	> 100	–
COC(C)(C)CCCCCC[C@H]1OC(=O)CNC(=O)[C@H]([C@H](C)O)NC(=O)[C@H](CN)NC(=O)[C@H](C2CCCCC2)NC(=O)[C@H](CC(C)C)N(C)C(=O)[C@@H]1C	0.048 (≈ 0.0361 µg/mL)	2.2 (≈ 1.66 µg/mL)	> 100	2.8
CCCCCC[C@H]1OC(=O)CNC(=O)[C@H]([C@H](C)O)NC(=O)[C@H](CN)NC(=O)[C@H](Cc2ccccc2)NC(=O)[C@H](CC(C)C)N(C)C(=O)[C@@H]1C	0.8 (≈ 0.551 µg/mL)	50 (≈ 34.4 µg/mL)	> 100	–
CCCCCC[C@H]1OC(=O)CNC(=O)[C@H]([C@H](C)O)NC(=O)[C@H](CN)NC(=O)[C@H](C2CCCCCC2)NC(=O)[C@H](CC(C)C)N(C)C(=O)[C@@H]1C	0.014 (≈ 0.00973 µg/mL)	1.1 (≈ 0.764 µg/mL)	50 (≈ 34.7 µg/mL)	3.4
CCCCCC[C@H]1OC[C@@H](C)NC(=O)[C@H](CNCCCN)NC(=O)[C@H](CN)NC(=O)[C@H](C2CCCCCC2)NC(=O)[C@H](CCC)N(C)C(=O)[C@@H]1C	0.28 (≈ 0.202 µg/mL)	3.1 (≈ 2.24 µg/mL)	50 (≈ 36.2 µg/mL)	1.1
CCC[C@H]1C(=O)N[C@@H](C2CCCCCC2)C(=O)N[C@@H](CN)C(=O)N[C@@H]([C@H](C)O)C(=O)NCC(=O)O[C@H](C[C@@H]2CC[C@@H]3CC[C@H]2C3)[C@@H](C)C(=O)N1C	0.009 (≈ 0.00647 µg/mL)	0.4 (≈ 0.288 µg/mL)	25 (≈ 18 µg/mL)	3.1
CCCCCCCCCC[C@H]1OC(=O)CNC(=O)[C@H]([C@H](C)O)NC(=O)[C@H](CNC(=N)N)NC(=O)[C@H]([C@@H](C)CC)NC(=O)[C@H](CC(C)C)N(C)C(=O)[C@@H]1C	1.6 (≈ 1.2 µg/mL)	50 (≈ 37.6 µg/mL)	13 (≈ 9.79 µg/mL)	–
CC[C@@H](C)[C@@H]1NC(=O)[C@H](CC(C)C)N(C)C(=O)[C@H](C)[C@@H](CCCCC(C)(C)C)OC(=O)CNC(=O)[C@H]([C@H](C)O)NC(=O)[C@H](CN)NC1=O	0.035 (≈ 0.0239 µg/mL)	3.1 (≈ 2.12 µg/mL)	100 (≈ 68.3 µg/mL)	3
CCCCCC[C@H]1OC(=O)CNC(=O)[C@H]([C@H](C)O)NC(=O)[C@H](CN)NC(=O)[C@H](C2CCCCC2)NC(=O)[C@H](CCC)N(C)C(=O)[C@@H]1C	0.049 (≈ 0.0327 µg/mL)	3.5 (≈ 2.33 µg/mL)	> 100	–
CCCCCCCCCC[C@H]1OC(=O)CNC(=O)[C@H]([C@H](C)O)NC(=O)[C@H](CCN)NC(=O)[C@H]([C@@H](C)CC)NC(=O)[C@H](CC(C)C)N(C)C(=O)[C@@H]1C	0.39 (≈ 0.283 µg/mL)	25 (≈ 18.1 µg/mL)	13 (≈ 9.42 µg/mL)	–
CCCCCC[C@H]1OC(=O)CNC(=O)[C@H]([C@H](C)O)NC(=O)[C@H](CN)NC(=O)[C@H](CC(C)C)NC(=O)[C@H](CC(C)C)N(C)C(=O)[C@@H]1C	0.4 (≈ 0.262 µg/mL)	25 (≈ 16.4 µg/mL)	> 100	–
CCCC(C)(C)CC[C@H]1OC(=O)CNC(=O)[C@H]([C@H](C)O)NC(=O)[C@H](CN)NC(=O)[C@H]([C@H](C)CC)NC(=O)[C@H](CC(C)C)N(C)C(=O)[C@@H]1C	0.034 (≈ 0.0232 µg/mL)	3.1 (≈ 2.12 µg/mL)	100 (≈ 68.3 µg/mL)	3.2
CCCCCC[C@H]1OC(=O)CNC(=O)[C@H]([C@H](C)O)NC(=O)[C@H](CN)NC(=O)[C@H]([C@H](C)CC)NC(=O)[C@H](CC(C)C)N(C)C(=O)[C@@H]1C	0.053 (≈ 0.0347 µg/mL)	8.6 (≈ 5.63 µg/mL)	> 100	–
